Active and inactive are the calls of the source. The calls are words filed in the database; no cut-off is given here.
Columns and labels:
[1] = Cytotoxicity against Wistar rat neutrophils assessed as reduction in cell viability at 10 nM after 18 hrs by trypan blue staining method; format: cell-based; settings: neutrophil, 0.01 µM
In short: (§1)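 Neutrophils were elicited in male Wistar rats by intraperitoneal oyster glycogen (1%, 10 mL) and harvested after 4 h. Cells were exposed to compound at 1, 10, 100 or 1000 nM, with or without LPS, for 18 h in RPMI1640 with 10% FBS. Viability was scored by trypan blue staining against medium-only controls.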

[2] = tested on: Neutrophil; test: Antiinflammatory activity in Wistar rat neutrophils assessed as decrease in PGE2 level at 10 nM after 18 hrs by EIA; format: functional, cell-based
In short: (§2)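 Neutrophils were taken from male Wistar rats 4 h after intraperitoneal oyster glycogen (1%, 10 mL). Cells were cultured in RPMI1640 with 10% FBS, with compound at 10 nM, with or without LPS, for 18 h. PGE₂ in the culture supernatant was quantified by EIA. Data are the mean ± s.e.m. of cells from four animals, compared against medium-only control cells.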

[3] = tested on: Neutrophil; test: Antiinflammatory activity in Wistar rat neutrophils assessed as decrease in LPS-induced PGE2 secretion at 10 nM after 18 hrs by EIA; format: functional, cell-based; in short: as §2
[4] = target: T1, Prostaglandin G/H synthase 1 (Rattus norvegicus) (UniProt Q63921); test: Inhibition of COX-1 in rat leukocytes assessed as reduction in PGE2 production from arachidonic acid at 10 nM preincubated for 10 mins by EIA; format: cell-based
T1 sequence (whole entry): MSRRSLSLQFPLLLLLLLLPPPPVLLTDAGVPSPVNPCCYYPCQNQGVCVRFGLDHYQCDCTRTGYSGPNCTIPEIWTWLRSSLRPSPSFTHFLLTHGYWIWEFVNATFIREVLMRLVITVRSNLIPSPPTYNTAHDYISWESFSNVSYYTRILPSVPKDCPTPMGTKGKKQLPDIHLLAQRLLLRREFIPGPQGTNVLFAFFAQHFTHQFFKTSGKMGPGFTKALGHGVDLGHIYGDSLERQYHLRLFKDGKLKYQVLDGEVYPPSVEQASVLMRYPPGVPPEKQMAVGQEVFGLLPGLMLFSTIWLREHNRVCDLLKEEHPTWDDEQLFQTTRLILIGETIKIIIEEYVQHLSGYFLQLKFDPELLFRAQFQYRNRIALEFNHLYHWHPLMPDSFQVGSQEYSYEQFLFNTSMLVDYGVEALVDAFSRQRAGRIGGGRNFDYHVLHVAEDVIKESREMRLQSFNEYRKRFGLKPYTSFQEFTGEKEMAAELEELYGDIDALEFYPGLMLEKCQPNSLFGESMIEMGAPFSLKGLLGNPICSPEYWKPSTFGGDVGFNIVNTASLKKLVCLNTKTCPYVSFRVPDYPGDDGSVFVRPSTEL

[5] = Cytotoxicity against LPS-stimulated Wistar rat neutrophils assessed as reduction in cell viability at 10 nM after 18 hrs by trypan blue staining method; format: cell-based; settings: neutrophil, 0.01 µM; in short: as §1

| SMILES | inhibition [4] | Activity [1] | Activity [2] | Activity [3] | Activity [5] |
| --- | --- | --- | --- | --- | --- |
| COc1ccc(-c2ccc(-c3cccc(NC(=O)[C@H](Cc4ccccc4)NC(=O)OC(C)(C)C)c3)o2)cc1 | inactive | Non-toxic | inactive | inactive | Non-toxic |
| COc1ccc(-c2ccc(-c3cccc(NC(=O)[C@H](CSCc4ccccc4)NC(=O)OCc4ccccc4)c3)o2)cc1 | inactive | Non-toxic | inactive | inactive | Non-toxic |
| COc1ccc(-c2ccc(-c3cccc(NC(=O)[C@H](CCCNC(=N)NS(=O)(=O)c4ccc(C)cc4)NC(=O)OC(C)(C)C)c3)o2)cc1 | inactive |  |  |  |  |
| Cc1ccc(-c2cc(C(F)(F)F)nn2-c2ccc(S(N)(=O)=O)cc2)cc1 |  |  | inactive | Active |  |
| COc1ccc(-c2ccc(-c3cccc(NC(=O)[C@@H]4CCCN4C(=O)OC(C)(C)C)c3)o2)cc1 | inactive | Non-toxic | inactive | Active | Non-toxic |
| COc1ccc(-c2ccc(-c3cccc(NC(=O)[C@H](COC(=O)c4ccccc4)NC(=O)OC(C)(C)C)c3)o2)cc1 | inactive |  |  |  |  |
| COc1ccc(-c2ccc(-c3cccc(NC(=O)[C@H](CCC(=O)OC(C)(C)C)NC(=O)OCC4c5ccccc5-c5ccccc54)c3)o2)cc1 | inactive |  |  |  |  |

Further lines, with some results ahead:

| inhibition [4] | SMILES | Activity [1] | Activity [2] | Activity [3] | Activity [5] |
| --- | --- | --- | --- | --- | --- |
| inactive | COc1ccc(-c2ccc(-c3cccc(NC(=O)[C@@H](NC(=O)OC(C)(C)C)C(C)C)c3)o2)cc1 | Non-toxic | inactive | inactive | Non-toxic |
| inactive | COc1ccc(-c2ccc(-c3cccc(NC(=O)[C@H](CC(C)C)NC(=O)OC(C)(C)C)c3)o2)cc1 |  |  |  |  |
| inactive | COc1ccc(-c2ccc(-c3cccc(NC(=O)[C@H](CCSC)NC(=O)OC(C)(C)C)c3)o2)cc1 |  |  |  |  |
| inactive | COc1ccc(-c2ccc(-c3cccc(NC(=O)[C@H](C)NC(=O)OC(C)(C)C)c3)o2)cc1 |  |  |  |  |
| inactive | COc1ccc(-c2ccc(-c3cccc(NC(=O)CNC(=O)OC(C)(C)C)c3)o2)cc1 |  |  |  |  |
